Results gathered from unrelated publications.
Lines come from different studies, so protocols differ.
Target: Serine/threonine-protein kinase/endoribonuclease IRE1 (ERN1, Homo sapiens, UniProt O75460)

SMILES	observed	mode	technique	cells	tested at	endpoint	value
O=C(Nc1cnn(-c2csc(C(=O)NC3COC3)c2)c1)Nc1ccccc1Cl	enzyme activity	inhibitor	–	–	5 µM	remaining activity	94.3%
COc1cc(Cl)c(C(=O)N[C@@H](CN[C@H]2CC[C@@H](N)CC2)Cc2ccc(C#N)cc2)cc1-c1ccc(CN[C@H](C)c2ccc(C)cc2)o1	enzyme activity	inhibitor	–	–	1 µM	remaining activity	93%
Cc1sc(C(=O)NC2COC2)cc1-n1cc(NC(=O)Nc2c(F)cccc2Cl)cn1	enzyme activity	inhibitor	–	–	10 µM	remaining activity	94.1%
CCN1CCN(Cc2ccc(NC(=O)c3ccc(C)c(Oc4ccnc5[nH]ccc45)c3)cc2C(F)(F)F)CC1	target engagement in cells	inhibitor	chemoproteomics	Huh-7	10 µM	inhibition	-12.6%
Cc1cnc(NC2CCOCC2)nc1-n1cnc(C(=O)NC(CN)c2cc(F)cc(Cl)c2)c1 (stereo not shown)	enzyme activity	inhibitor	radiometric	–	1 µM	remaining activity	99%
CN(c1ccnc(CNc2nc(Nc3ccc4c(c3)CC(=O)N4)ncc2C(F)(F)F)n1)S(C)(=O)=O	cell-free assay	–	competition with immobilised ligand	–	1 µM	remaining binding	49%
CCCCNc1ncc2c(-c3ccc(F)cc3)nn(C[C@H]3CC[C@H](N)CC3)c2n1	target engagement in cells	inhibitor	chemoproteomics	–	20 mM	inhibition	-1.9%
Nc1ncnc2occ(-c3ccc(NC(=O)Nc4cc(C(F)(F)F)ccc4F)cc3)c12	cell-free assay	inhibitor	–	–	20 µM	remaining signal	16%
CN([C@@H]1CCc2c(CC(=O)O)c3ccccc3n2C1)S(=O)(=O)c1ccc(F)cc1	cell-free assay	–	competition with immobilised ligand	–	1 µM	remaining binding	94%
Cc1ccc(NC(=O)c2ccc(C)c(C(F)(F)F)c2)cc1C#Cc1nn(C2CCC(O)CC2)c2ncnc(N)c12 (stereo not shown)	cell-free assay	–	–	–	10 µM	remaining signal	94%
O=S(=O)(NC1CCC(c2cc(F)ccc2F)(S(=O)(=O)c2ccc(Cl)cc2)CC1)C(F)(F)F (stereo not shown)	cell-free assay	–	competition with immobilised ligand	–	1 µM	remaining binding	100%
Cc1ccc(C(=O)Nc2ccc(CN3CCN(C)CC3)c(C(F)(F)F)c2)cc1C#Cc1cnc2cccnn12	enzyme activity	inhibitor	–	–	23.5 nM	remaining activity	81%
Cc1ccc(C(=O)NCc2ccsc2)cc1C#Cc1cn(C(C)C)c2ncnc(N)c12	enzyme activity	inhibitor	–	–	1 µM	activity vs control	100%
CN1CC(Oc2cnc(C#N)cc2-c2ccn3nc(NC(=O)C4CC4)cc3c2)C1	enzyme activity	inhibitor	–	–	1 µM	inhibition	4%
Cc1cc(NC(=O)c2cccc3cc(-c4cccc5[nH]nc(N)c45)ccc23)ccc1F	enzyme activity	inhibitor	–	–	0.1 µM	activity vs control	87%
COc1cccc2c(NCc3ccccc3)nc(-n3c(N)nc4ccccc43)nc12	target engagement in cells	inhibitor	chemoproteomics	–	20 mM	inhibition	-6.5%
